By Ki is commonly meant a measure of affinity in units of concentration, obtained from inhibition or displacement. As a reminder, the IC50 is the point on the concentration scale where inhibition reaches its midpoint. One may read the EC50 as the concentration needed to bring the measured effect to its halfway point.

Entries after “also recorded” stand apart in the source; their conditions may differ. Where a name gives a salt, the structure may show the parent alone. Read-outs that look alike come from different tables or passages of the source.

Results on six molecules are retold here after publication PMC5299595 (Fitoterapia, 2016).

Data set [1] addresses α4β2-nicAchR. Particulars: read-out: Ki α4β2-nicAchR, cited from earlier work.
The target in data set [2] is T1, DAT (Rattus norvegicus, UniProt P23977). The settings on record: cited from earlier work.
Data set [3] has as its target α7-nicAchR. The settings on record: read-out: Ki α7-nicAchR, cited from earlier work.
The test system of data set [4] is rat striatal slices preloaded with [3H]-DA. Particulars: cited from earlier work.
In the next data set the test system is mice. The settings on record: cited from earlier work.
Data set [5] relates to α4β2- and α7-nicAchRs. Particulars: previously reported, ref Littleton et al. (2005) [15], cited from earlier work.
The test system of data set [6] is α4β2- and α7-nicAchRs. Particulars: α7 vs α4β2, based on comparison of Ki's.
The nature of data set [7]: DPPH free radical scavenging assay. The settings on record: read-out: EC50, DPPH free radical scavenging; DPPH 300 μM, 5 minutes. (In general: The DPPH test is a chemical assay of radical scavenging.)
The conditions of data set [8]: PubChem data; cited from earlier work.
Data set [9] concerns the target T1, DAT. Briefly: [3H]-GBR12935 competition binding in rat striatal membranes. The settings on record: read-out: Ki, [3H]-GBR12935 binding. In outline:
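Striatal tissue homogenised in 120 mM NaCl/50 mM Tris-HCl (pH 7.4), spun at 25,000 × g for 20 min at 4°C, then washed thrice in the same buffer plus 0.01% FBS. Membranes (1 mg/ml final) preincubated 15 min with test compound (final 1.0 mM – 0.1 nM; DMSO <0.1%). 1 nM [3H]-GBR12935 then added for 1 h at room temperature. GF/B filtration and scintillation counting; non-specific binding defined with 10 μM GBR12909.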

For a further data set, the system named is cats. Particulars: intravenous; cited from earlier work.
Data set [10] deals with rat striatal slices preloaded with [3H]-DA. The data set is described as follows: Fractional [3H] release from [3H]-DA preloaded superfused rat striatal slices. It counts as cell-based. The essentials: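 Rat coronal striatal slices (500 μm, 6–8 mg) equilibrated 30 min at 34°C in oxygenated Krebs' buffer (pH 7.4), then preloaded with 0.1 μM [3H]-DA for 30 min. Superfused at 34°C, 1 ml/min, with buffer containing 10 μM pargyline and 10 μM nomifensine. Two 4-min basal samples taken after 60 min. Test compound (10, 100 or 1000 μM) then perfused per chamber, or 100 μM given after 20 min of 10 μM MEC or vehicle. Compared with vehicle-treated slices by Bonferroni post-hoc test; n = 4–10 rats.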

Another data set addresses nicAchRs. Briefly: [3H]-epibatidine competition binding in rat cortical membranes. Particulars: read-out: Ki, [3H]-epibatidine binding.
The test system of another data set is rabbits. The settings on record: intravenous; cited from earlier work.
Data set [11] has as its target T1, DAT. Format: in vivo. The essentials: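 High-speed chronoamperometry with Nafion-coated carbon fibre microelectrodes in the dorsal striatum of isoflurane-anaesthetised rats. Clearance of locally applied exogenous DA used to gauge DAT function, and test compound also applied locally in the striatum.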
Data set [12] deals with α7-nicAchR (Rattus norvegicus, UniProt Q05941). The data set is described as follows: [3H]-MLA competition binding in rat hippocampal membranes. The settings on record: read-out: Ki, [3H]-MLA binding (α7-nicAchR).
Data set [13] concerns the target T1, DAT. The data set is described as follows: DAT-mediated [3H]-DA uptake in rat striatal synaptosomes. Format: biochemical. The settings on record: read-out: IC50, DAT-mediated [3H]-DA uptake. In outline:
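Striata from CO2-anaesthetised adult male Sprague-Dawley rats (200–250 g) homogenised in pH 7.4 HEPES uptake buffer (100 μM pargyline, 0.32 M sucrose). Synaptosomes taken as the 16,000 × g pellet after a 1,000 × g spin. Test compound (final 1 mM – 0.1 nM; DMSO ≤1.0%) preincubated 10 min at 37°C. [3H]-DA (15–30 nM final) uptake for 5 min at 37°C, stopped on ice, GF/C filtration, scintillation counting. Non-specific uptake defined with 10 μM GBR-12909.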

Data set [14] has as its system nicAchRs in SH-SY5Y cells. Briefly: 45Ca2+ entry in SH-SY5Y cells. Format: cell-based, human.
Data set [15] deals with α4β2-nicAchR (Rattus norvegicus, UniProt P09483+P12390). The data set is described as follows: [3H]-cytisine competition binding in rat cortical membranes. Particulars: read-out: Ki, [3H]-cytisine binding (α4β2-nicAchR).

Consider `CN1[C@@H](CC(=O)c2ccccc2)CCC[C@H]1C[C@H](O)c1ccccc1` [Lobeline, (−)-lobeline hydrochloride], for which the figures for the Ki on α4β2-nicAchR [1] (ref Hojahmat et al. (2010)) and at α7-nicAchR [3] (ref Hojahmat et al. (2010)) were 0.004 µM and 6.26 µM, respectively. At DAT [2] (read-out: IC50, DAT inhibition), the IC50 is 28.2 to 80 µM. Moreover, the “MEC sensitivity of evoked fractional [3H] release” value in [4] is reported as “MEC-insensitive”. In addition, in the data set on mice (mouse, in vivo, sc), the minimal lethal dose is 300 mg/kg. For the same molecule, the DDR value is on record as 6.27 ^6 in the data set on α4β2- and α7-nicAchRs [5]; 6.27 in the data set on α4β2- and α7-nicAchRs [5] (listed as lobeline). In addition, the “NicAchR Selectivity (-fold difference)” value in the data set with α4β2- and α7-nicAchRs [6] is reported as 1565 -fold. For the same molecule, the EC50 in data set [7] turned out to be 229 µM.
`CN1CCCC2C(c3ccccc3)C(C3=NCCCC3)C(c3ccccc3)CC21` (stereo not drawn) [Lobinaline, lobinaline]: the hydrogen bond acceptors in data set [8] is 2. For the same molecule, in data set [8], the hydrogen bond donors was 0. Further, the molar fractivity in data set [8] is listed as 82.47. Besides, the Ki at DAT [9] stood at 2.54 µM; on nicAchRs, 16.2 µM; at α7-nicAchR [12], 67.5 µM; on α4β2-nicAchR [15], 1.07 µM. Moreover, the “Effect on blood pressure” value in the data set with cats and in the data set with rabbits was “lower blood pressure” each time. The Effect on respiration entry with cats and in the data set on rabbits was “unaffected” in each case. The “Fractional [3H] release vs vehicle” value in data set [10] (10 μM) was “not significantly increased”. Further, the “Fractional [3H] release vs vehicle after MEC pretreatment” value in data set [10] (100 μM after 10 μM MEC pretreatment for 20 minutes) is recorded as “not significantly different; also recorded: no significant difference”. In addition, the “Fractional [3H] release, greater than vehicle” value in [10] (100 μM, 8 minutes after treatment, MEC experiment set) is listed as 160%. The “Maximum fractional [3H] release, greater than vehicle treated” value in [10] (100 μM, maximum 12 minutes post-treatment, concentration-response studies) worked out at 186%; in data set [10] (1000 μM, maximum 8 minutes post-treatment), 494%. Besides, the “Maximum fractional [3H] release, greater than vehicle treated controls” value in [10] (100 μM, maximum 16 minutes after treatment, MEC experiment set) was determined as 262%. The “Time after ejection at which effects on DA clearance are no longer significant” value on DAT [11] (local application in striatum) lay within 3 to 5 min. Further, the “Direct effect on electrochemical DA signal when locally applied alone” value at DAT [11] (locally applied from a micropipette, n = 10, data not shown) is “no direct effects”. In the data set with mice (subcutaneous administration in mice), the minimal lethal dose is listed as 800 mg/kg. Besides, the IC50 on DAT [13] came to 12 µM. In addition, the “45Ca2+ entry, increase above basal” value came out at 41.6% in data set [14] (1 mM) and 115.7% in [14] (1 mM concomitantly with NIC 10 μM). The “Effect of MEC on compound-induced 45Ca2+ entry” value in data set [14] (1 mM with MEC 1 μM) is recorded as “completely abolished”. For the same molecule, in the data set on α4β2- and α7-nicAchRs [6], the “NicAchR Selectivity (-fold difference)” value is recorded as 63 -fold. In data set [7], the EC50 amounted to 18 µM.
As to `CNC1(C)C2CCC(C2)C1(C)C` (stereo not drawn) [MEC, mecamylamine (MEC) hydrochloride], in [14] (1 μM alone), the “Effect on 45Ca2+ entry” value is reported as “unaffected; also recorded: did not affect”.
In the case of `CN1CCC[C@H]1c1cccnc1` [Nicotine, (−)-nicotine], the Ki was 0.00096 µM at α4β2-nicAchR [1] (ref Rueter et al. (2006)) and 1.45 µM at α7-nicAchR [3] (ref Rueter et al. (2006)). In addition, on DAT [2] (rat striatal synaptosomes), the “Activity at the DAT” value was “inactive”. In addition, the DDR value in the data set on α4β2- and α7-nicAchRs [5] is 13.00 ^6; in the data set on α4β2- and α7-nicAchRs [5] (listed as nicotine), 13.00. The “45Ca2+ entry, increase above basal” value in [14] (10 μM, LCaq experiments (Fig. 1A)) is 374.4%; in data set [14] (10 μM, lobinaline experiments (Fig. 6A)) it was 196.6%. The “NicAchR Selectivity (-fold difference)” value in the data set with α4β2- and α7-nicAchRs [6] is 1508 -fold.
Turning to `O=c1c(O)c(-c2ccc(O)c(O)c2)oc2cc(O)cc(O)c12` [Quercetin], the 50% effective concentration (EC50) in [7] came to 11.2 µM.
As for `c1cncc([C@@H]2CCCCN2)c1` [anabasine], the figures for the inhibitory constant (Ki) on α4β2-nicAchR [1] and on α7-nicAchR [3] were 0.065 µM and 0.058 µM, respectively. In addition, in the data set with α4β2- and α7-nicAchRs [5], the DDR value is reported as 4.16.
